ChEMBL document CHEMBL4680121, “Development of (4-methoxyphenyl)-1H-tetrazol-5-amine regioisomers as a new class of selective antitubercular agents” (Eur J Med Chem, 2020)
In brackets after ≈: the same amount, converted by molar mass.

Legend:
[1] = tested on: Staphylococcus epidermidis; test: Antibacterial activity against Staphylococcus epidermidis ATCC 12228 assessed as bacterial growth inhibition measured after 18 hrs by two-fold serial microdilution method; type: functional
Outline: (§1)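 Two-fold serial broth microdilution in MH II medium following modified CLSI procedures. Compounds were dissolved in DMSO and diluted in medium to at most 1% solvent, tested from 0.03125 to 512 μg/ml. Final inoculum 10^6 CFU/ml. MIC was taken as the lowest concentration with no visible growth after 18 h at 35 °C.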

[2] = tested on: Staphylococcus epidermidis; test: Antibacterial activity against Staphylococcus epidermidis ATCC 1457 assessed as bacterial growth inhibition measured after 18 hrs by two-fold serial microdilution method; type: functional; outline: as §1
[3] = tested on: Mycobacterium tuberculosis; test: Antitubercular activity against Mycobacterium tuberculosis H37Rv ATCC 25618 assessed as inhibition of microbial growth by classical test tube method; type: functional
Outline: (§2)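 Classical test-tube serial dilution in Youmans' modified Proskauer–Beck liquid medium with 10% bovine serum. Inoculum came from 14-day-old cultures. Compounds were given as DMSO solutions (stock 10 mg/ml), diluted geometrically in medium to 3.1–100 µg/ml, and incubated at 37 °C. MIC is the minimum concentration inhibiting growth relative to a no-compound control.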

[4] = tested on: Pseudomonas aeruginosa; test: Antibacterial activity against Pseudomonas aeruginosa PAO1 assessed as bacterial growth inhibition measured after 18 hrs by two-fold serial microdilution method; type: functional; outline: as §1
[5] = tested on: Mycobacterium tuberculosis; test: Antitubercular activity against Mycobacterium tuberculosis Spec.192 assessed as inhibition of microbial growth by classical test tube method; type: functional; outline: as §2
[6] = tested on: Pseudomonas aeruginosa; test: Antibacterial activity against Pseudomonas aeruginosa NCTC 6749 assessed as bacterial growth inhibition measured after 18 hrs by two-fold serial microdilution method; type: functional; outline: as §1
[7] = tested on: Escherichia coli; test: Antibacterial activity against Escherichia coli ATCC 25922 assessed as bacterial growth inhibition measured after 18 hrs by two-fold serial microdilution method; type: functional; outline: as §1
[8] = tested on: Staphylococcus epidermidis; test: Antibacterial activity against Staphylococcus epidermidis ATCC 35984/RP62A assessed as bacterial growth inhibition measured after 18 hrs by two-fold serial microdilution method; type: functional; outline: as §1
[9] = tested on: Staphylococcus aureus; test: Antibacterial activity against Staphylococcus aureus NCTC 4163 assessed as bacterial growth inhibition measured after 18 hrs by two-fold serial microdilution method; type: functional; outline: as §1
[10] = tested on: Proteus vulgaris; test: Antibacterial activity against Proteus vulgaris NCTC 4635 assessed as bacterial growth inhibition measured after 18 hrs by two-fold serial microdilution method; type: functional; outline: as §1
[11] = tested on: Staphylococcus aureus; test: Antibacterial activity against Staphylococcus aureus ATCC 6538 assessed as bacterial growth inhibition measured after 18 hrs by two-fold serial microdilution method; type: functional; outline: as §1
[12] = tested on: Klebsiella pneumoniae; test: Antibacterial activity against Klebsiella pneumoniae ATCC 10031 assessed as bacterial growth inhibition measured after 18 hrs by two-fold serial microdilution method; type: functional; outline: as §1
[13] = tested on: Mycobacterium avium; test: Antimycobacterial activity against Mycobacterium avium assessed as inhibition of microbial growth incubated for 1 week by MABA method; type: functional; settings: 168 h, time 1 weeks
Outline: (§3)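 Microplate Alamar Blue assay in Middlebrook 7H9 broth with 10% OADC. Inoculum from fresh LJ culture was adjusted to McFarland 1 and diluted 1:20. DMSO stocks were two-fold serially diluted to final 0.125–512 µg/ml, with growth and sterile controls. Plates ran 1 week at 37 °C, then Alamar blue was added for 24 h. MIC is the lowest concentration preventing the blue-to-pink change.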

[14] = tested on: Mycobacterium tuberculosis; test: Antitubercular activity against Mycobacterium tuberculosis H37Rv ATCC 25618 assessed as inhibition of microbial growth incubated for 1 week by MABA method; type: functional; settings: H37Rv ATCC 25618, 168 h, time 1 weeks; outline: as §3
[15] = tested on: Mycobacterium xenopi; test: Antibacterial activity against Mycobacterium xenopi assessed as inhibition of microbial growth incubated for 1 week by MABA method; type: functional; settings: 168 h, time 1 weeks
Outline: (§4)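 Microplate Alamar Blue assay using two-fold serial microdilution in Middlebrook 7H9 broth with 10% OADC, compounds 0.125–512 µg/ml from DMSO stocks. Inoculum came from fresh LJ culture, was adjusted to McFarland 1 and diluted 1:20. Plates were incubated 1 week at 37 °C, Alamar blue was added and plates were re-incubated 24 h. MIC was the lowest concentration preventing the blue-to-pink change. Each plate carried growth and sterile controls.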

[16] = tested on: Mycobacterium scrofulaceum; test: Antibacterial activity against Mycobacterium scrofulaceum assessed as inhibition of microbial growth incubated for 1 week by MABA method; type: functional; settings: 168 h, time 1 weeks; outline: as §4
[17] = tested on: V79; test: Cytotoxicity against Chinese Hamster V79 cells assessed as reduction in cell viability at 100 uM measured after 72 hrs by MTT assay; type: cell-based, Cricetulus griseus; settings: v79, 72 h
Outline: (§5)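 MTT viability assay on cells grown in DMEM with 10% heat-inactivated FBS, penicillin/streptomycin and 20 mM HEPES at 37 °C/5% CO2. Cells were seeded at 1×10^4 per well and allowed to adhere for 24 h, then the medium was refreshed. Compounds were added at 20–140 μM for 72 h at 37 °C, followed by MTT (0.5 mg/mL in serum-free medium) for 4 h. Untreated cells served as control. IC50 is the concentration giving 50% growth inhibition versus control.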

[18] = tested on: Mycobacterium kansasii; test: Antibacterial activity against Mycobacterium kansasii assessed as inhibition of microbial growth incubated for 1 week by MABA method; type: functional; settings: 168 h, time 1 weeks; outline: as §4
[19] = tested on: HaCaT; test: Cytotoxicity against human HaCaT cells assessed as reduction in cell viability at 100 uM measured after 72 hrs by MTT assay; type: cell-based; outline: as §5
[20] = tested on: Mycolicibacterium fortuitum; test: Antibacterial activity against Mycobacterium fortuitum assessed as inhibition of microbial growth incubated for 1 week by MABA method; type: functional; settings: 168 h, time 1 weeks; outline: as §4
[21] = tested on: HaCaT; test: Cytotoxicity against human HaCaT cells assessed as reduction in cell viability measured after 72 hrs by MTT assay; type: cell-based; outline: as §5
[22] = tested on: V79; test: Cytotoxicity against Chinese Hamster V79 cells assessed as reduction in cell viability measured after 72 hrs by MTT assay; type: cell-based; settings: Cricetulus griseus, V79, 72 h; outline: as §5
[23] = tested on: Mycobacterium tuberculosis; test: Antitubercular activity against Mycobacterium tuberculosis Spec.192 assessed as inhibition of microbial growth incubated for 1 week by MABA method; type: functional; settings: Mycobacterium tuberculosis, 192, 168 h; time 1 weeks; outline: as §3
[24] = tested on: Mycobacterium intracellulare; test: Antimycobacterial activity against Mycobacterium intracellulare assessed as inhibition of microbial growth incubated for 1 week by MABA method; type: functional; settings: 168 h, time 1 weeks; outline: as §4

COc1ccc(NC(S)=Nc2ccc(F)cc2)cc1
MIC [1]: > 256 µg/mL
MIC [2]: > 256 µg/mL
MIC [3]: 50 µg/mL
MIC [4]: > 256 µg/mL
MIC [5]: 100 µg/mL
MIC [6]: > 256 µg/mL
MIC [7]: > 256 µg/mL
MIC [8]: > 256 µg/mL
MIC [9]: > 256 µg/mL
MIC [10]: > 256 µg/mL
MIC [11]: > 256 µg/mL
MIC [12]: > 256 µg/mL

COc1ccc(Nc2nnnn2-c2ccccc2Br)cc1
MIC [13]: > 512 µg/mL
MIC [1]: > 256 µg/mL
MIC [14]: 16 µg/mL
MIC [2]: > 256 µg/mL
MIC [15]: > 512 µg/mL
MIC [16]: 128 µg/mL
Activity [17]: Non-Toxic
MIC [4]: > 256 µg/mL
MIC [18]: 256 µg/mL
Activity [19]: Non-Toxic
MIC [20]: > 512 µg/mL
MIC [6]: > 256 µg/mL
IC50 [21]: 105 µM
MIC [7]: > 256 µg/mL
MIC [8]: > 256 µg/mL
MIC [9]: > 256 µg/mL
MIC [10]: > 256 µg/mL
IC50 [22]: 119 µM
MIC [23]: 16 µg/mL
MIC [11]: > 256 µg/mL
MIC [12]: > 256 µg/mL
MIC [24]: 256 µg/mL

COc1ccc(NC(=S)Nc2ccccc2Cl)cc1
MIC [1]: > 256 µg/mL
MIC [2]: > 256 µg/mL
MIC [3]: 25 µg/mL
MIC [4]: > 256 µg/mL
MIC [5]: 25 µg/mL
MIC [6]: > 256 µg/mL
MIC [7]: > 256 µg/mL
MIC [8]: > 256 µg/mL
MIC [9]: > 256 µg/mL
MIC [10]: > 256 µg/mL
MIC [11]: > 256 µg/mL
MIC [12]: > 256 µg/mL

COc1ccc(Nc2nnnn2-c2cccc(Br)c2)cc1
MIC [13]: 64 µg/mL
MIC [1]: > 256 µg/mL
MIC [14]: 16 µg/mL
MIC [2]: > 256 µg/mL
MIC [15]: 512 µg/mL
MIC [16]: 32 µg/mL
Activity [17]: Non-Toxic
MIC [4]: > 256 µg/mL
MIC [18]: 512 µg/mL
Activity [19]: Non-Toxic
MIC [20]: 512 µg/mL
MIC [6]: > 256 µg/mL
IC50 [21]: 107 µM
MIC [7]: > 256 µg/mL
MIC [8]: > 256 µg/mL
MIC [9]: > 256 µg/mL
MIC [10]: > 256 µg/mL
IC50 [22]: 124 µM
MIC [23]: 16 µg/mL
MIC [11]: > 256 µg/mL
MIC [12]: > 256 µg/mL
MIC [24]: > 256 µg/mL

COc1ccc(Nc2nnnn2-c2ccc(Br)cc2)cc1
MIC [13]: > 512 µg/mL
MIC [1]: > 256 µg/mL
MIC [14]: 16 µg/mL
MIC [2]: > 256 µg/mL
MIC [15]: 512 µg/mL
MIC [16]: 256 µg/mL
Activity [17]: Non-Toxic
MIC [4]: > 256 µg/mL
MIC [18]: 512 µg/mL
Activity [19]: Non-Toxic
MIC [20]: > 512 µg/mL
MIC [6]: > 256 µg/mL
IC50 [21]: 103 µM
MIC [7]: > 256 µg/mL
MIC [8]: > 256 µg/mL
MIC [9]: > 256 µg/mL
MIC [10]: > 256 µg/mL
IC50 [22]: 125 µM
MIC [23]: 16 µg/mL
MIC [11]: > 256 µg/mL
MIC [12]: > 256 µg/mL
MIC [24]: 256 µg/mL

COc1ccc(Nc2nnnn2-c2ccc(F)cc2)cc1
MIC [13]: > 512 µg/mL
MIC [1]: 64 µg/mL (≈ 224 µM)
MIC [14]: 8 µg/mL
MIC [2]: 128 µg/mL (≈ 449 µM)
MIC [15]: 256 µg/mL
MIC [16]: 64 µg/mL
Activity [17]: Non-Toxic
MIC [4]: 256 µg/mL (≈ 897 µM)
MIC [18]: 512 µg/mL
Activity [19]: Non-Toxic
MIC [20]: > 512 µg/mL
MIC [6]: 256 µg/mL (≈ 897 µM)
IC50 [21]: 101 µM
MIC [7]: 256 µg/mL (≈ 897 µM)
MIC [8]: 128 µg/mL (≈ 449 µM)
MIC [9]: 64 µg/mL (≈ 224 µM)
MIC [10]: 256 µg/mL (≈ 897 µM)
IC50 [22]: 145 µM
MIC [23]: 8 µg/mL
MIC [11]: 64 µg/mL (≈ 224 µM)
MIC [12]: > 256 µg/mL
MIC [24]: 512 µg/mL

COc1ccc(NC(=S)Nc2cccc(F)c2)cc1
MIC [1]: > 256 µg/mL
MIC [2]: > 256 µg/mL
MIC [3]: 50 µg/mL
MIC [4]: > 256 µg/mL
MIC [5]: 100 µg/mL
MIC [6]: > 256 µg/mL
MIC [7]: > 256 µg/mL
MIC [8]: > 256 µg/mL
MIC [9]: > 256 µg/mL
MIC [10]: > 256 µg/mL
MIC [11]: > 256 µg/mL
MIC [12]: > 256 µg/mL

COc1ccc(Nc2nnnn2-c2ccccc2Cl)cc1
MIC [13]: 512 µg/mL
MIC [1]: 64 µg/mL (≈ 212 µM)
MIC [14]: 8 µg/mL
MIC [2]: 128 µg/mL (≈ 424 µM)
MIC [15]: 512 µg/mL
MIC [16]: 32 µg/mL
Activity [17]: Non-Toxic
MIC [4]: 256 µg/mL (≈ 848 µM)
MIC [18]: 256 µg/mL
Activity [19]: Non-Toxic
MIC [20]: 128 µg/mL
MIC [6]: 256 µg/mL (≈ 848 µM)
IC50 [21]: 100 µM
MIC [7]: 256 µg/mL (≈ 848 µM)
MIC [8]: 64 µg/mL (≈ 212 µM)
MIC [9]: 64 µg/mL (≈ 212 µM)
MIC [10]: 256 µg/mL (≈ 848 µM)
IC50 [22]: 102 µM
MIC [23]: 8 µg/mL
MIC [11]: 64 µg/mL (≈ 212 µM)
MIC [12]: 256 µg/mL (≈ 848 µM)
MIC [24]: 128 µg/mL

COc1ccc(NC(=S)Nc2ccccc2F)cc1
MIC [1]: > 256 µg/mL
MIC [2]: > 256 µg/mL
MIC [3]: 50 µg/mL
MIC [4]: > 256 µg/mL
MIC [5]: 50 µg/mL
MIC [6]: > 256 µg/mL
MIC [7]: > 256 µg/mL
MIC [8]: > 256 µg/mL
MIC [9]: > 256 µg/mL
MIC [10]: > 256 µg/mL
MIC [11]: > 256 µg/mL
MIC [12]: > 256 µg/mL
